Most compounds without a hit are left out; they make up all but 11% or so of the library.
L major viab – Leishmania major promastigote growth inhibition, primary screen; AID 1063, 2008; Leishmania major promastigotes, resazurin fluorescence viability; 200,000 compounds, 9% hits; inhibition, % at 10 µM;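 note: promastigotes grown with compound for 44 hours at 28 °C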
G6PDH CS – L. mesenteroides G6PDH inhibitors, counter-screen for G6PDH-coupled screening assays, biochemical, Leuconostoc mesenteroides enzyme; Purified L. mesenteroides G6PDH, diaphorase/resazurin coupled fluorescence, 45 min; inhibition, % at 5 µM; 200,000 compounds, 0.12% hits; AID 1020, 2008
Diaphorase inh – diaphorase inhibitors and chemical oxidizers, primary screen, counter-screen for diaphorase-coupled primary assays, biochemical, uHTS, resorufin fluorescence | AID 1217, 2008 | diaphorase resazurin-to-resorufin fluorescence, NADH, 16 min; bacterial (C. kluyveri) enzyme, not human | inhibition, % at 20 µM | 190,000 compounds, 0.69% hits;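 active = primary screen inhibition at 20 µM above a set limit, cut at about 50% in these data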;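 note: plate controls were DMSO with full reaction for no effect and wells lacking NADH for full effect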
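Test system: Clostridium kluyveri diaphorase enzyme / Quantity: diaphorase at 0.14 U/mL in enzyme working solution / Incubation: 16-min room-temperature incubation before reading / Benchmarks: NADH-free wells as positive control, DMSO-only neutral wells / Signal: resorufin fluorescence 544/590 nm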
Diaph act CS – compounds boosting diaphorase resazurin reduction – biochemical, uHTS, resorufin fluorescence, counter-screen for diaphorase-coupled primary assays, primary screen | activation factor at 20 µM | Diaphorase/resazurin coupled assay, 16 min; hits give high values; 1 = vehicle wells, 0 = NADH-free wells | 190,000 compounds, 0.005% hits;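 active = diaphorase activity raised at least twofold by the compound at 20 µM; inactive = activation factor below 2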
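Material: bacterial diaphorase enzyme (C. kluyveri); amount: enzyme 0.07 U/mL final; reagent: NADH substrate 0.114 mM plus resazurin dye 0.1 mM, final; doses: single compound dose of 20 µM, 1% DMSO final; timing: 16 min enzyme reaction, ambient temperature; measured by: fluorescence of resorufin, 544 nm excitation, 590 nm emission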
WT yeast gro inh – growth inhibition of WT strain, primary screen, mitochondrial fusion inhibitor project, WT and mutant strains, chemical genetic | mitochondrial fusion phenotypic screen | inhibition, % at 10 µM | 190,000 compounds, 2.1% hits | AID 1362, 2008; in the data active = inhibition above about 58%; tested in S. cerevisiae
* hit, by the source's call; . = no result given. Cut-off read from the data, not from the text of the source, unless noted: active = inhibition above about 50%; inactive = the rest.

SMILES	L major viab	G6PDH CS	Diaphorase inh	Diaph act CS	WT yeast gro inh
O=S(=O)(c1ccc(Cl)cc1)N1CCN(C(=S)Nc2ccccc2F)CC1	6	0	34	0.7	-3
COc1ccc(/C=C2/C(=O)N(Cc3ccccc3)N=C2C)cc1	0	11	21	0.8	9
Cc1cc2cc(C(c3nnnn3Cc3ccco3)N3CCc4ccccc43)c(=O)[nH]c2cc1C (configuration not stated)	20	23	83*	0.2	14
O=C1c2cccnc2C(Nc2ccc(F)c(Cl)c2)N1Cc1cccs1 (configuration not stated)	24	2	14	0.9	11
COC(=O)[C@H](C)NC(=O)Nc1cccc(C(F)(F)F)c1	-2	4	4	1	-4
COc1ccc(OC)c(S(=O)(=O)N2CCCc3ccccc32)c1	100*	1	15	0.8	-8
c1ccc(-c2nnc(CSc3nc4ccccc4[nH]3)o2)cc1	6	-1	14	0.9	-15
Cc1cc(=O)[nH]c(N2CCc3ccccc3C2)n1	-4	-2	17	0.8	7
Cc1ccccc1CC1(CO)CCCN(Cc2ccc(C#CC(C)(C)O)cc2)C1 (configuration not stated)	85*	10	-11	1.1	11
CC1(C)CC(c2nc(-c3ccc(Br)cc3)cs2)CCS1 (configuration not stated)	-2	3	14	0.9	49
O=C(C1CCC1)N1CCC(O)(c2cccc(F)c2)CC1	-10	0	5	0.9	5
OCCC1CN(Cc2nc(-c3ccccc3)cs2)CCN1Cc1ccc(F)cc1 (configuration not stated)	79*	17	5	0.9	30
COc1ccccc1-c1cc(C(F)(F)F)nc(N2CCCCC2)n1	6	-1	15	0.8	74*
CCOC(=O)C1CCN(c2nc3ccccc3nc2C(C#N)C(=O)NCCc2ccccc2)CC1 (configuration not stated)	28	0	26	0.7	82*
Cc1ccc(NC(=O)NNC(=O)c2cccs2)cc1	-4	-4	14	0.9	1
CCOc1cc(CNCC2CCCN2CC)cc(Cl)c1OC (configuration not stated)	2	5	8	0.9	13
CC(C)NC(=O)C1CCN(C2CCN(Cc3nc4ccccc4s3)CC2)CC1	86*	8	10	0.9	-2
Cc1ccc(C2(C(F)(F)F)N=C3Sc4cc(C)ccc4N3C(=O)N2)cc1 (configuration not stated)	7	15	3	1	-15
O=C(C[n+]1cc(-c2ccc(Cl)c(Cl)c2)n2c1CCC2)N1c2ccccc2Sc2ccccc21	54*	-16	-13	1.1	32
CC(C)(C)NC(=O)C(c1c[nH]c2ccccc12)N(C(=O)Cn1nnc(-c2ccc(Cl)cc2)n1)c1ccccc1F (configuration not stated)	51*	19	11	0.9	29
CCOC(=O)CNC(=O)N1CCCC(C(=O)c2cccc(Cl)c2)C1 (configuration not stated)	-5	18	.	.	-5
CCN(CC)Cc1c(C(=O)N2CCc3ccccc3C2)nc2ccc(Cl)cn12	0	12	12	0.9	-5
CCCC1CC(C)(c2csc(Nc3ccc(OCC)cc3)n2)OC1=O (configuration not stated)	24	-3	34	0.7	69*
CCCN(CC1CC1)C(=O)CSc1nnc(-c2cc(-c3cccs3)nc3ccccc23)o1	19	0	7	0.9	-9
CCOCCCn1c(SCC(=O)Nc2ccc(C(N)=O)cc2)nc2ccccc2c1=O	1	-2	11	0.9	-5
SMILES	L major viab	G6PDH CS	Diaphorase inh	Diaph act CS	WT yeast gro inh
Cc1cc([N+](=O)[O-])nn1CC(=O)NNC(=S)Nc1ccc([N+](=O)[O-])cc1	-5	10	62*	0.4	21
CCOC(=O)c1c(NC(=S)Nc2ccccc2)sc2c1CCN(CC)C2	98*	5	14	0.9	23
CC(OC(=O)c1ccccc1Nc1ccc(SC(F)F)cc1)C(N)=O (configuration not stated)	55*	-4	28	0.7	81*
Cc1cccc(NC(=O)c2ccc(CN3CCc4ccccc4C3)cc2)c1C	57*	8	-2	1	20
O=c1c2c3c(sc2nc2n1CCCCC2)CCC3	55*	0	-8	1.1	-15
COc1ccc(C)cc1N(C(=O)c1ccc(F)cc1)c1nc2ccccc2s1	25	-10	17	0.8	69*
COc1ccc(NS(=O)(=O)c2ccc(N3CCOCC3)c(NC(=O)c3ccc(OC)cc3)c2)cc1	82*	0	22	0.8	0
O=C(O/N=C1/CCSc2ccccc21)c1ccccc1	-8	5	5	0.9	28
S=C(NCCc1ccccc1)NN=C1CCCCCC1	2	3	-8	1.1	66*
CC(C)(C)c1ccc(OCC(=O)N/N=C/c2cc(Br)ccc2OC(=O)c2ccco2)cc1	94*	13	2	1	-8
Cc1cc(N2CCCCC2)nc(NCc2ccccc2)n1	75*	8	-20	1.2	20
O=C(c1ccc(S(=O)(=O)Cc2cc(F)ccc2F)c([N+](=O)[O-])c1)N1CCCCC1	78*	18	14	0.9	-29
O=C(O)c1ccccc1S(=O)(=O)NCC(O)COc1ccc(Br)cc1 (configuration not stated)	0	1	14	0.9	13
CCOC(=O)C1CCN(Cc2cc(C(C)C)c(O)c(C(C)C)c2)CC1	58*	6	-4	1	-2
N=c1n(Cc2ccccc2)c2ccccc2n1CC(O)c1ccco1 (configuration not stated)	89*	12	4	1	-5
O=C(CSc1nc2c(sc3ccccc32)c(=O)n1CCCN1CCCC1)NCc1ccco1	95*	9	20	0.8	16
O=C(CN1CCN(Cc2ccccc2)CC1)Nc1cccc(C(F)(F)F)c1	65*	0	8	0.9	12
CCN(CC)S(=O)(=O)c1cc(C(=O)N2CCc3ccccc32)ccc1Cl	75*	7	7	0.9	15
O=C(CSc1nc2cc(C(F)(F)F)ccc2n1Cc1ccccc1)NC1CCS(=O)(=O)C1 (configuration not stated)	97*	2	16	0.8	0
COC(=O)c1ccccc1NC(=O)c1ccccc1N(C)S(C)(=O)=O	19	-7	19	0.8	-6
Cc1nn(-c2nc3ccccc3n2Cc2ccccc2)c2c1C(=O)CC(C)(C)C2	14	3	21	0.8	42
COc1ccc(C(=O)N2CCC(N3CCN(c4ccccc4)CC3)CC2)cc1	91*	0	22	0.8	-6
COc1ccc(Cc2n[nH]c(=S)n2Cc2ccccc2)cc1Cl	97*	18	11	0.9	9
O=c1[nH]c(CSc2nc3ccccc3[nH]2)nc2c1cnn2-c1ccccc1	69*	-21	2	1	-5
